According to ChEMBL document CHEMBL4834423, “Discovery of AG-270, a First-in-Class Oral MAT2A Inhibitor for the Treatment of Tumors with Homozygous MTAP Deletion” (J Med Chem, 2021):

How the values were obtained:
[1] = biological target: S-adenosylmethionine synthase isoform type-2 (Homo sapiens, UniProt P31153); assay: Inhibition of recombinant human MAT2A expressed in baculovirus infected Sf9 cells assessed as S-adenosyl methionine production using L-methionine as substrate incubated for 60 mins followed by substrate addition and measured after 60 mins relative to control; parameters: concentration or dose not given beside the values
[2] = Solubility of compound at pH 2; type: physicochemical; conditions: buffer
[3] = Solubility of compound at pH 7.4; type: physicochemical; conditions: buffer
[4] = Protein binding in human plasma assessed as unbound fraction; type: ADME, cell-free
[5] = Protein binding in monkey plasma assessed as unbound fraction; type: ADME, cell-free, Macaca mulatta; conditions: rhesus monkey
[6] = Protein binding in dog plasma assessed as unbound fraction; type: ADME, cell-free, Canis lupus familiaris
[7] = Protein binding in rat plasma assessed as unbound fraction; type: ADME, cell-free
[8] = Protein binding in mouse plasma assessed as unbound fraction; type: ADME, cell-free
[9] = Oral bioavailability in dog at 5 mg/kg; type: ADME, organism-based, Canis lupus familiaris; conditions: in vivo
[10] = biological target: T1, Solute carrier organic anion transporter family member 1B1 (Homo sapiens, UniProt Q9Y6L6); assay: Inhibition of OATP1B1 (unknown origin); type: ADME
T1 sequence (Q9Y6L6 whole entry): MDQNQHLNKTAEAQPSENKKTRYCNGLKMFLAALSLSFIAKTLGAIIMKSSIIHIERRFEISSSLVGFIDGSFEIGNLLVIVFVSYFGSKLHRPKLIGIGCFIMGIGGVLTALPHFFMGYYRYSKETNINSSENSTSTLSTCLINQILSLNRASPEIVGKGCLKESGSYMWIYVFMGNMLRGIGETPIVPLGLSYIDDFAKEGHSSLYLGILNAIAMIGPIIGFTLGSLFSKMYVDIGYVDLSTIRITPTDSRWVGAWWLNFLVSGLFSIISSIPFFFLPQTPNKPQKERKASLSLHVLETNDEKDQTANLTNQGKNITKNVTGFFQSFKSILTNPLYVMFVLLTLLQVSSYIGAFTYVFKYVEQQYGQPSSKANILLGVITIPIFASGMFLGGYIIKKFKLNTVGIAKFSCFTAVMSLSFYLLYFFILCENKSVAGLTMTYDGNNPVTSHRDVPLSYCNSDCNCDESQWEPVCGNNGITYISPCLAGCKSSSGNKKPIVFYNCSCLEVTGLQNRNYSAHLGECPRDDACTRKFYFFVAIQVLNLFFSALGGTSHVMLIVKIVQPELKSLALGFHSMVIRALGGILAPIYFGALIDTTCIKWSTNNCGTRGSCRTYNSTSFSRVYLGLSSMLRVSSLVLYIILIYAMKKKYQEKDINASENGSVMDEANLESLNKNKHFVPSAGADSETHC

Cytochrome P450 3A4 = Cytochrome P450 3A4 (Homo sapiens, UniProt P08684); assay: Inhibition of CYP3A4 (unknown origin); type: ADME
Cytochrome P450 2C9 [11] = biological target: T2, Cytochrome P450 2C9 (Homo sapiens, UniProt P11712); assay: Inhibition of CYP2C9 (unknown origin); type: ADME
Cytochrome P450 2C19 [12] = biological target: T3, Cytochrome P450 2C19 (Homo sapiens, UniProt P33261); assay: Inhibition of CYP2C19 (unknown origin); type: ADME
Cytochrome P450 2D6 [13] = biological target: T4, Cytochrome P450 2D6 (Homo sapiens, UniProt P10635); assay: Inhibition of CYP2D6 (unknown origin); type: ADME
Cytochrome P450 2C9 [14] = biological target: T2, Cytochrome P450 2C9; assay: Inhibition of CYP2C9 (unknown origin) assessed as inactivation relative to control; type: ADME
Cytochrome P450 2C19 [15] = biological target: T3, Cytochrome P450 2C19; assay: Inhibition of CYP2C19 (unknown origin) assessed as inactivation relative to control; type: ADME
Cytochrome P450 2D6 [16] = biological target: T4, Cytochrome P450 2D6; assay: Inhibition of CYP2D6 (unknown origin) assessed as inactivation relative to control; type: ADME
KP-4 [17] = assay: Anticancer activity in MTAP-null human KP-4 cells xenografted mouse model assessed as tumor growth inhibition at 10 mg/kg, po qd treated for 38 days relative to control; type: functional; conditions: KP-4, po, 912 h, time 38 day, read-out: TGI
In short: (§1)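 Subcutaneous KP4 MTAP-null xenograft mice, 12 per arm (60 animals), dosed orally once daily on days 24−38 at 10−200 mg/kg. Tumor SAM levels and plasma compound exposure were monitored; plasma sampled up to 24 h after the last dose. Mean tumor volume and body weight change were tracked; error bars are SEM.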

KP-4 [18] = assay: Anticancer activity in MTAP-null human KP-4 cells xenografted mouse model assessed as tumor growth inhibition at 30 mg/kg, po qd treated for 38 days relative to control; type: functional; conditions: KP-4, po, 912 h, time 38 day, read-out: TGI; in short: as §1
KP-4 [19] = assay: Anticancer activity in MTAP-null human KP-4 cells xenografted mouse model assessed as tumor growth inhibition at 100 mg/kg, po qd treated for 38 days relative to control; type: functional; conditions: KP-4, po, 912 h, time 38 day, read-out: TGI; in short: as §1
KP-4 [20] = assay: Anticancer activity in MTAP-null human KP-4 cells xenografted mouse model assessed as tumor growth inhibition at 200 mg/kg, po qd treated for 38 days relative to control; type: functional; conditions: KP-4, po, 912 h, time 38 day, read-out: TGI; in short: as §1
KP-4 [21] = assay: Anticancer activity in MTAP-null human KP-4 cells xenografted mouse model assessed as inhibition of SAM production at 10 mg/kg, po qd treated for 38 days relative to control; type: functional; conditions: KP-4, po, 912 h, time 38 day; in short: as §1
KP-4 [22] = assay: Anticancer activity in MTAP-null human KP-4 cells xenografted mouse model assessed as inhibition of SAM production at 30 mg/kg, po qd treated for 38 days relative to control; type: functional; conditions: KP-4, po, 912 h, time 38 day; in short: as §1
KP-4 [23] = assay: Anticancer activity in MTAP-null human KP-4 cells xenografted mouse model assessed as inhibition of SAM production at 100 mg/kg, po qd treated for 38 days relative to control; type: functional; conditions: KP-4, po, 912 h, time 38 day; in short: as §1
KP-4 [24] = assay: Anticancer activity in MTAP-null human KP-4 cells xenografted mouse model assessed as inhibition of SAM production at 200 mg/kg, po qd treated for 38 days relative to control; type: functional; conditions: KP-4, po, 912 h, time 38 day; in short: as §1
[25] = Toxicity in MTAP-null human KP-4 cells xenografted mouse model assessed as body weight change at 10 to 200 mg/kg, po qd treated for 38 days; type: organism-based; conditions: in vivo, 912 h, dose 10-200 mg/kg, time 38 day; in short: as §1
HCT-116 = assay: cells; conditions: Homo sapiens, HCT-116, 96 h
cells = conditions: Homo sapiens, HCT-116, 72 h

T4 sequence (P10635 whole entry): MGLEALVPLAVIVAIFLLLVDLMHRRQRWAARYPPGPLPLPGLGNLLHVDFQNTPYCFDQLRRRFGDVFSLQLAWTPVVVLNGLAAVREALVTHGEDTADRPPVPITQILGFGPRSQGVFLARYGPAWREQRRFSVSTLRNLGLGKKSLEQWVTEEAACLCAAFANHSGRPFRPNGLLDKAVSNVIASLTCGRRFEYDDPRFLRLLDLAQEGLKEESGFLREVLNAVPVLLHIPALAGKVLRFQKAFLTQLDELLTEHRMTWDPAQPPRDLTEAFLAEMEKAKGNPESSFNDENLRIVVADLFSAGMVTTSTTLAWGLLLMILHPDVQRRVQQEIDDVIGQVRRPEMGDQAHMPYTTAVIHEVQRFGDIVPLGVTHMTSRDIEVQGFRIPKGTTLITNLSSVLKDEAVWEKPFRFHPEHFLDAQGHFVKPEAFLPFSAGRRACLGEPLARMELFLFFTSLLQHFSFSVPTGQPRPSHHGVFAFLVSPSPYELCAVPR
T3 sequence (P33261 whole entry): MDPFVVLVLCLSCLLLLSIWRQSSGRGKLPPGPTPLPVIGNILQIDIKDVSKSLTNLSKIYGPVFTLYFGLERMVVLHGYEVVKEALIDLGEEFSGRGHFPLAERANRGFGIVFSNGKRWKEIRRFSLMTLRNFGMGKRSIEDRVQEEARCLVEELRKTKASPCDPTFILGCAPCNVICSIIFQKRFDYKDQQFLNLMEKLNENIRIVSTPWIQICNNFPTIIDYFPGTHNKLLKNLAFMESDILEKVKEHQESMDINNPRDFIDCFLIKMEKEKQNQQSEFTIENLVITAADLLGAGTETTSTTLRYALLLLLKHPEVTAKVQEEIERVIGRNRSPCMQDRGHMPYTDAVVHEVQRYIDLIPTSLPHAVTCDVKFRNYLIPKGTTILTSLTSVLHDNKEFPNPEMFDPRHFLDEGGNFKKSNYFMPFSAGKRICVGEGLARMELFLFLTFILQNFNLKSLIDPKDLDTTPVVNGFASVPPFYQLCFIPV
T2 sequence (P11712 whole entry): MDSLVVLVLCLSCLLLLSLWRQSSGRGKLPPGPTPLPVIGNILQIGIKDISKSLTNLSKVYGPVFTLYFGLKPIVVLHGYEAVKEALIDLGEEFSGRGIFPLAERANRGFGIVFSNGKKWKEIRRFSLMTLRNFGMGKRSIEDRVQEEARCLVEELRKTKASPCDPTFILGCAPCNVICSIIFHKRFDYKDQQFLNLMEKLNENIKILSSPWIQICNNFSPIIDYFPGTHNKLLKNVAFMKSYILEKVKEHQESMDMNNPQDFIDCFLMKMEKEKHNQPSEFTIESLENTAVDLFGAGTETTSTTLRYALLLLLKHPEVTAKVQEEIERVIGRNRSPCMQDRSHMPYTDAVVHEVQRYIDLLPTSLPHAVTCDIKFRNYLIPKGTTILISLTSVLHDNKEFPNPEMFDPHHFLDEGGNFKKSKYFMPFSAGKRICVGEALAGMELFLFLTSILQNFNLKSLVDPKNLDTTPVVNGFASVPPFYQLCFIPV
S-adenosylmethionine synthase isoform type-2, sequence (P31153 whole entry, looked up, canonical isoform): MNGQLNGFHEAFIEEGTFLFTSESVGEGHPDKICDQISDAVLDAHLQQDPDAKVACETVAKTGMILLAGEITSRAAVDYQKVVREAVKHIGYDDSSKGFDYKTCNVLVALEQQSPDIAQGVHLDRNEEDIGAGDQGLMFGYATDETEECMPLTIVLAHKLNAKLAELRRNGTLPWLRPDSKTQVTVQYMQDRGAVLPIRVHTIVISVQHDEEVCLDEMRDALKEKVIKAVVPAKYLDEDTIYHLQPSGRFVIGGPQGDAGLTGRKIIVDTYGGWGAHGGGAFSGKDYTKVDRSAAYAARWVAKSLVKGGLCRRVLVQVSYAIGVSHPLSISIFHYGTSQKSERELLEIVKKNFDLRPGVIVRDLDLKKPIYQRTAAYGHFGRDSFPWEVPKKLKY
Cytochrome P450 3A4, sequence (P08684 whole entry): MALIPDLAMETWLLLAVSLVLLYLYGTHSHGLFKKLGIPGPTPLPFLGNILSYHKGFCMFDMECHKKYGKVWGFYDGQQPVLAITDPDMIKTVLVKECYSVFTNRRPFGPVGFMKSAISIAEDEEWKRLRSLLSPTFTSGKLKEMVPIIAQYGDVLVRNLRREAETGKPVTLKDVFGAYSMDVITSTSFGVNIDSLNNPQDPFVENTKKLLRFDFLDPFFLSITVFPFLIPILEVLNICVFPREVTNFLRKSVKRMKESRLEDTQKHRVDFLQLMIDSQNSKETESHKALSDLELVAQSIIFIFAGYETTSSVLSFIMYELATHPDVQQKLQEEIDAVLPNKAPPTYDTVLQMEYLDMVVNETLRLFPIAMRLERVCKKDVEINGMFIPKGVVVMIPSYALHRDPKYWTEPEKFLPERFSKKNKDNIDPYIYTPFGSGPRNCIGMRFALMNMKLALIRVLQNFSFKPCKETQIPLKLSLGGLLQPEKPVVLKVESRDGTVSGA

Q: For `COc1ccc(-c2c(Nc3ccccn3)[nH]c3c(C4=CCCCC4)c(-c4ccccc4)nn3c2=O)cc1`, which inhibition [1] is on record?
A: The inhibition was 91%.

Q: What about the solubility [2] of the same compound?
A: The solubility was under 0.5 µM.

Q: What about the solubility [3] of the same compound?
A: Its solubility is under 0.1 µM.

Q: And the fraction unbound [4]?
A: The fraction unbound was 0.015.

Q: What about the fraction unbound [5] of the same compound?
A: The fraction unbound was 0.011.

Q: What about the fraction unbound [6] of the same compound?
A: The fraction unbound was 0.028.

Q: What about the fraction unbound [7] of the same compound?
A: Its fraction unbound is 0.016.

Q: What about the fraction unbound [8] of the same compound?
A: Its fraction unbound is 0.0028.

Q: What about the bioavailability [9] of the same compound?
A: The bioavailability was 48%.

Q: And the IC50 [10]?
A: Its IC50 is 2.1 µM.

Q: And the IC50 (Cytochrome P450 3A4)?
A: The IC50 was over 10 µM.

Q: What about the IC50 (Cytochrome P450 2C9 [11]) of the same compound?
A: Its IC50 is over 10 µM.

Q: And the IC50 (Cytochrome P450 2C19 [12])?
A: Its IC50 is over 10 µM.

Q: And the IC50 (Cytochrome P450 2D6 [13])?
A: Its IC50 is over 10 µM.

Q: And the INH (Cytochrome P450 2C9 [14])?
A: The INH was over 50 µM.

Q: And the INH (Cytochrome P450 2C19 [15])?
A: The INH was over 50 µM.

Q: And the INH (Cytochrome P450 2D6 [16])?
A: The INH was over 50 µM.

Q: What about the inhibition in vivo at 10 mg/kg (KP-4 [17]) of the same compound?
A: Its inhibition in vivo at 10 mg/kg is 36%.

Q: And the inhibition in vivo at 30 mg/kg (KP-4 [18])?
A: The inhibition in vivo at 30 mg/kg was 48%.

Q: What about the inhibition in vivo at 100 mg/kg (KP-4 [19]) of the same compound?
A: The inhibition in vivo at 100 mg/kg was 66%.

Q: What about the inhibition in vivo at 200 mg/kg (KP-4 [20]) of the same compound?
A: The inhibition in vivo at 200 mg/kg was 67%.

Q: And the inhibition in vivo at 10 mg/kg (KP-4 [21])?
A: Its inhibition in vivo at 10 mg/kg is 33.4%.

Q: What about the inhibition in vivo at 30 mg/kg (KP-4 [22]) of the same compound?
A: Its inhibition in vivo at 30 mg/kg is 44.7%.

Q: What about the inhibition in vivo at 100 mg/kg (KP-4 [23]) of the same compound?
A: Its inhibition in vivo at 100 mg/kg is 63.5%.

Q: And the inhibition in vivo at 200 mg/kg (KP-4 [24])?
A: The inhibition in vivo at 200 mg/kg was 81.1%.

Q: And the Activity [25]?
A: Its Activity is “Non-Toxic”.

Q: And the IC50 (HCT-116)?
A: The IC50 was 0.257 µM.

Q: What about the IC50 (cells) of the same compound?
A: Its IC50 is 20 µM.
